Assay results taken from ChEMBL document CHEMBL4811251 (Eur J Med Chem, 2021).

What was measured:
MV4-11 [1] = test: Induction of cell cylce arrest in human MV4-11 cells assessed as accumulation of cells at G2 phase at 10 uM after 72 hrs by RNase A/propidium iodide staining based flow cytometry (reference value: 12.61%); assay type: functional
How it was run: (§1)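 MV4-11 cells were seeded at 8 × 10⁴, held overnight at 37 °C with 5% CO2, then treated 72 h at 3 or 10 µM against a DMSO diluent control. Pellets were fixed in 70% ethanol on ice for 15 min, then stained 1 h at room temperature with PI, 0.1 mg/mL RNase A and 0.05% Triton X-100. Sub-G1, G1, S and G2/M fractions were read by flow cytometry.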

[2] = Cmax in BALB/c mouse at 2 mg/kg, iv measured upto 24 hrs by LC/MS/MS analysis; assay type: ADME, organism-based; parameters: route intravenous, dose 2 mg/kg, time <=24; details: in vivo
[3] = Half life in BALB/c mouse at 2 mg/kg, iv measured upto 24 hrs by LC/MS/MS analysis; assay type: ADME, organism-based; details: in vivo
[4] = AUC in Sprague-Dawley rat at 5 mg/kg, iv measured upto 24 hrs by LC/MS/MS analysis; assay type: ADME, organism-based; parameters: route intravenous, dose 5 mg/kg, time <=24; details: in vivo
MV4-11 [5] = test: Induction of apoptosis in human MV4-11 cells assessed as viable cells at 3 uM after 72 hrs by Annexin V FITC/PI staining based flow cytometry analysis (reference value: 93.63%); assay type: functional; details: read-out: Activity
[6] = Clearance in Sprague-Dawley rat at 5 mg/kg, iv measured upto 24 hrs by LC/MS/MS analysis; assay type: ADME, organism-based; details: in vivo
[7] = Half life in BALB/c mouse at 10 mg/kg, po measured upto 24 hrs by LC/MS/MS analysis; assay type: ADME, organism-based; details: in vivo
[8] = Cmax in Sprague-Dawley rat at 5 mg/kg, iv measured upto 24 hrs by LC/MS/MS analysis; assay type: ADME, organism-based; parameters: route intravenous, dose 5 mg/kg, time <=24; details: in vivo
[9] = target: T1, Macrophage colony-stimulating factor 1 receptor (Homo sapiens, UniProt P07333); test: Inhibition of human FMS using KKKSPGEYVNIEFG as substrate incubated for 40 mins in presence of [gamma-33ATP] by scintillation counting based radiometry assay
[10] = target: Protein kinase C theta (Homo sapiens) (UniProt Q04759); test: Inhibition of PKC theta (unknown origin) assessed as residual activity at 1 uM relative to control
MV4-11 [11] = test: Induction of cell cylce arrest in human MV4-11 cells assessed as accumulation of cells at sub G1 phase at 3 uM after 72 hrs by RNase A/propidium iodide staining based flow cytometry (reference value: 1.58%); assay type: functional; how it was run: as §1
[12] = Clearance in BALB/c mouse at 2 mg/kg, iv measured upto 24 hrs by LC/MS/MS analysis; assay type: ADME, organism-based; details: in vivo
MV4-11 [13] = test: Induction of cell cylce arrest in human MV4-11 cells assessed as accumulation of cells at G2 phase at 3 uM after 72 hrs by RNase A/propidium iodide staining based flow cytometry (reference value: 12.61%); assay type: functional; how it was run: as §1
[14] = Tmax in BALB/c mouse at 2 mg/kg, iv measured upto 24 hrs by LC/MS/MS analysis; assay type: ADME, organism-based; details: in vivo
[15] = Dissociation constant, pKa of the compound by fast UV-spectrometric titration method; assay type: physicochemical
[16] = Cmax in Sprague-Dawley rat at 20 mg/kg, po measured upto 24 hrs by LC/MS/MS analysis; assay type: ADME, organism-based; parameters: route oral, dose 20 mg/kg, time <=24; details: in vivo
[17] = Half life in Sprague-Dawley rat at 20 mg/kg, po measured upto 24 hrs by LC/MS/MS analysis; assay type: ADME, organism-based; details: in vivo
[18] = Tmax in Sprague-Dawley rat at 20 mg/kg, po measured upto 24 hrs by LC/MS/MS analysis; assay type: ADME, organism-based; details: in vivo
[19] = target: Receptor-type tyrosine-protein kinase FLT3 (Homo sapiens) (UniProt P36888); test: Inhibition of human FLT3 at 1 uM using EAIYAAPFAKKK as substrate incubated for 40 mins in presence of [gamma-33ATP] by scintillation counting based radiometry assay relative to control
[20] = Oral bioavailability in BALB/c mouse at 10 mg/kg measured upto 24 hrs by LC/MS/MS analysis; assay type: ADME, organism-based; details: in vivo
MV4-11 [21] = test: Induction of cell cylce arrest in human MV4-11 cells assessed as accumulation of cells at S phase at 3 uM after 72 hrs by RNase A/propidium iodide staining based flow cytometry (reference value: 18.81%); assay type: functional; how it was run: as §1
MV4-11 [22] = test: Induction of apoptosis in human MV4-11 cells assessed as early apoptotic cells at 10 uM after 72 hrs by Annexin V FITC/PI staining based flow cytometry analysis (reference value: 2.73%); assay type: functional
[23] = Half life in Sprague-Dawley rat at 5 mg/kg, iv measured upto 24 hrs by LC/MS/MS analysis; assay type: ADME, organism-based; details: in vivo
[24] = AUC in Sprague-Dawley rat at 20 mg/kg, po measured upto 24 hrs by LC/MS/MS analysis; assay type: ADME, organism-based; parameters: route oral, dose 20 mg/kg, time <=24; details: in vivo
MV4-11 [25] = test: Induction of apoptosis in human MV4-11 cells assessed as necrotic cells at 10 uM after 72 hrs by Annexin V FITC/PI staining based flow cytometry analysis (reference value: 0.23%); assay type: functional
MV4-11 [26] = test: Induction of cell cylce arrest in human MV4-11 cells assessed as accumulation of cells at G1 phase at 10 uM after 72 hrs by RNase A/propidium iodide staining based flow cytometry (reference value: 64.41%); assay type: functional; how it was run: as §1
[27] = Tmax in BALB/c mouse at 10 mg/kg, po measured upto 24 hrs by LC/MS/MS analysis; assay type: ADME, organism-based; details: in vivo
U-937 = test: Antiproliferative activity against human U937 cells assessed as growth inhibition incubated for 72 hrs by MTT assay; assay type: functional
[28] = Oral bioavailability in Sprague-Dawley rat at 20 mg/kg measured upto 24 hrs by LC/MS/MS analysis; assay type: ADME, organism-based; details: in vivo
[29] = Volume of distribution at steady state in Sprague-Dawley rat at 5 mg/kg, iv measured upto 24 hrs by LC/MS/MS analysis; assay type: ADME, organism-based; details: in vivo, read-out: Vdss
[30] = target: CDK9/cyclin T1 (Homo sapiens) (UniProt O60563+P50750); test: Inhibition of CDK9/Cyclin T1 (unknown origin) assessed as residual activity at 1 uM relative to control; assay type: protein-complex assay
[31] = AUC in BALB/c mouse at 10 mg/kg, po measured upto 24 hrs by LC/MS/MS analysis; assay type: ADME, organism-based; parameters: route oral, dose 10 mg/kg, time <=24; details: in vivo
[32] = Cmax in BALB/c mouse at 10 mg/kg, po measured upto 24 hrs by LC/MS/MS analysis; assay type: ADME, organism-based; parameters: route oral, dose 10 mg/kg, time <=24; details: in vivo
[33] = target: T1, Macrophage colony-stimulating factor 1 receptor; test: Inhibition of human CSF1R at 1 uM using KKKSPGEYVNIEFG as substrate incubated for 40 mins in presence of [gamma-33ATP] by scintillation counting based radiometry assay relative to control
[34] = AUC in BALB/c mouse at 2 mg/kg, iv measured upto 24 hrs by LC/MS/MS analysis; assay type: ADME, organism-based; parameters: route intravenous, dose 2 mg/kg, time <=24; details: in vivo
[35] = target: Glycogen synthase kinase-3 beta (Homo sapiens) (UniProt P49841); test: Inhibition of GSK3beta (unknown origin) assessed as residual activity at 1 uM relative to control
MV4-11 [36] = test: Induction of apoptosis in human MV4-11 cells assessed as early apoptotic cells at 3 uM after 72 hrs by Annexin V FITC/PI staining based flow cytometry analysis (reference value: 2.73%); assay type: functional

T1 sequence (P07333 whole entry): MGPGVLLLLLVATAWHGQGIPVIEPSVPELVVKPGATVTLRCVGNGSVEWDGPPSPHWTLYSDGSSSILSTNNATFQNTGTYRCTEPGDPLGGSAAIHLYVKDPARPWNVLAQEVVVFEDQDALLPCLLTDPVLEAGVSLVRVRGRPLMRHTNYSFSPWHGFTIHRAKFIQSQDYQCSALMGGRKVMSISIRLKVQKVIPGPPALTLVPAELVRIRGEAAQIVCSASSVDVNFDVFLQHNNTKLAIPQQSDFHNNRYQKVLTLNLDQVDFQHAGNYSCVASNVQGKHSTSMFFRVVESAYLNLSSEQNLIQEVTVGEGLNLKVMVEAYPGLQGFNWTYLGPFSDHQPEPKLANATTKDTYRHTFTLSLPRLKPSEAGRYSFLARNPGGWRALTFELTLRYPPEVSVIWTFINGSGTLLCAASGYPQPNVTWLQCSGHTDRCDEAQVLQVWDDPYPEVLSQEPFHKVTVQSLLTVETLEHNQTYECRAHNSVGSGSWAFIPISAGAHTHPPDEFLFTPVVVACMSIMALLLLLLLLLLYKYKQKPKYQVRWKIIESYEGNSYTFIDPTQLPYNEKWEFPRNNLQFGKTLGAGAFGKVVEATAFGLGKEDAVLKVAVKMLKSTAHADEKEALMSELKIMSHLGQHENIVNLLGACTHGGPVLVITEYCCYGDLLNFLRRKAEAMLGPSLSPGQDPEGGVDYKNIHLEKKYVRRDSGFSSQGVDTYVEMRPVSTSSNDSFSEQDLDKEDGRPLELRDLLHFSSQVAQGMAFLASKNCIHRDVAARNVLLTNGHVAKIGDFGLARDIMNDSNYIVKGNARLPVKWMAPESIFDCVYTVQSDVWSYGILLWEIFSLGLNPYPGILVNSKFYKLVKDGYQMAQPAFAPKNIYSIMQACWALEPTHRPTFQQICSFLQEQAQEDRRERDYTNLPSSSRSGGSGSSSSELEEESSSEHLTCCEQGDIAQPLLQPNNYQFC
Sequence of Glycogen synthase kinase-3 beta (Homo sapiens) (P49841 whole entry, looked up): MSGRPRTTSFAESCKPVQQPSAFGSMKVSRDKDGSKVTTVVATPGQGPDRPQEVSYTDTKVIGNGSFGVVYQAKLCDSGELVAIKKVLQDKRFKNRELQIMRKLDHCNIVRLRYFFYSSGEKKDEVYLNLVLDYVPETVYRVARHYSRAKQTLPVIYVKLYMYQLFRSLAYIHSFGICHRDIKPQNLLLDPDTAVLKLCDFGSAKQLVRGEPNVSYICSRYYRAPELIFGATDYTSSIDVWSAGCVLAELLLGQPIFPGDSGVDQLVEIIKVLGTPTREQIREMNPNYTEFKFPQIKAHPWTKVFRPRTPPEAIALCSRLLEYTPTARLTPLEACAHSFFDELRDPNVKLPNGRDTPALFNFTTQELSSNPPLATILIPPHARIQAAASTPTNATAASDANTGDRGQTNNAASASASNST
Sequence of Receptor-type tyrosine-protein kinase FLT3 (Homo sapiens) (P36888 whole entry): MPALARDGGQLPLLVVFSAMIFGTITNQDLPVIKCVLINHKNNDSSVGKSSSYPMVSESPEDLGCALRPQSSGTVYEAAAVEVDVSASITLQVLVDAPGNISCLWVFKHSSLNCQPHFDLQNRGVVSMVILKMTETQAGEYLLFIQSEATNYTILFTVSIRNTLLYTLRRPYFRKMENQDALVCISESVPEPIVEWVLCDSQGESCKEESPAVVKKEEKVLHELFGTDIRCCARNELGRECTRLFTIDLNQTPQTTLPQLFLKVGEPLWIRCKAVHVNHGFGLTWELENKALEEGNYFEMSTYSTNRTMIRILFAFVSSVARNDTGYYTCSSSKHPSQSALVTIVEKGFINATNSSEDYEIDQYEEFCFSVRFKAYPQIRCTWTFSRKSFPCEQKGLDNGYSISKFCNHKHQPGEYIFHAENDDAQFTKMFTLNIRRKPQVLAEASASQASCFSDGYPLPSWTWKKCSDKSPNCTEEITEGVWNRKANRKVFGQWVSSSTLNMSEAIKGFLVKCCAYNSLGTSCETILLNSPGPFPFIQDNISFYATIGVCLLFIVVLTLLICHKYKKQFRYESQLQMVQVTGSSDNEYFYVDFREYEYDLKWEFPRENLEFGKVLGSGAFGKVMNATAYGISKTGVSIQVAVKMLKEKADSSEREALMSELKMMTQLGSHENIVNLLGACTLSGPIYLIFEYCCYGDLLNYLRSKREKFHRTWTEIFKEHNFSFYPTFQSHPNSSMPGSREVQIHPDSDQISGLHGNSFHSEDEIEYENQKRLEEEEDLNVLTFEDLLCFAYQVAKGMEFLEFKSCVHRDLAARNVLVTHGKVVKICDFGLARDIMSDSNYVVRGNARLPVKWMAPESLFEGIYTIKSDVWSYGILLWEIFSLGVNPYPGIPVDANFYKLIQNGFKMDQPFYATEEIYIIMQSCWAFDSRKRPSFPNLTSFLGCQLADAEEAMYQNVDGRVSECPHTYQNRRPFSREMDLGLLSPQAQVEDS
Sequence of Protein kinase C theta (Homo sapiens) (Q04759 whole entry, looked up): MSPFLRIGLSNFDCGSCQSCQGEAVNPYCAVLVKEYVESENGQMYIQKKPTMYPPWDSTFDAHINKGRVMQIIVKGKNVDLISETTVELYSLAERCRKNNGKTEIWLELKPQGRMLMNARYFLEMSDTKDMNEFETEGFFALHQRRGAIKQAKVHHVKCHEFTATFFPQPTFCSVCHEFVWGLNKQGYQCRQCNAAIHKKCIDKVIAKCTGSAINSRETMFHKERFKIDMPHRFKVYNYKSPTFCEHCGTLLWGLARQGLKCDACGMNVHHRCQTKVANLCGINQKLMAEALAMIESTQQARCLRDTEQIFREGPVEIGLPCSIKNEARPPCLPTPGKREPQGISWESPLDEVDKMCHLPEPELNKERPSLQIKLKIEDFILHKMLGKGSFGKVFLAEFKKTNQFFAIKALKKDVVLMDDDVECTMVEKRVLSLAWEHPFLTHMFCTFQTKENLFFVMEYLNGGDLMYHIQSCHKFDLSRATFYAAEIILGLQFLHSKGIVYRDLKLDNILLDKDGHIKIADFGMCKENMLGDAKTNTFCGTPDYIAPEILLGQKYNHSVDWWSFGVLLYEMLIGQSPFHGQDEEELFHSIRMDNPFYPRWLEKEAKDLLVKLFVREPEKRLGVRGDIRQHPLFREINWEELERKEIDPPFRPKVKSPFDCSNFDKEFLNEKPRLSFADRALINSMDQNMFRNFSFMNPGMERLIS

Nc1ncc(-c2cc3ccccc3o2)c(N2CCC3(CCNC3=O)CC2)c1Cl
Activity (MV4-11 [1]): 1.83%
Cmax [2]: 4.16 µM
half-life [3]: 0.37 h
AUC at 24 h [4]: 8.92 µM·h
viability at 3 µM (MV4-11 [5]): 89.5%
clearance [6]: 23.8 mL/min/kg
half-life [7]: 3.44 h
Cmax [8]: 9.36 µM
Ki [9]: 166 nM
Activity [10]: 61%
Activity (MV4-11 [11]): 1.73%
clearance [12]: 54.2 mL/min/kg
Activity (MV4-11 [13]): 8.11%
Tmax [14]: 3 min
pKa [15]: 5.27
Cmax [16]: 3.2 µM
half-life [17]: 6.99 h
Tmax [18]: 4 h
inhibition [19]: > 50%
bioavailability [20]: 33%
Activity (MV4-11 [21]): 10.03%
Activity (MV4-11 [22]): 1.96%
half-life [23]: 1.45 h
AUC at 24 h [24]: 25.1 µM·h
Activity (MV4-11 [25]): 0.59%
Activity (MV4-11 [26]): 90.92%
Tmax [27]: 0.34 h
GI50 (U-937): 4880 nM
bioavailability [28]: 70%
Vd [29]: 1.57 L/kg
Activity [30]: 61%
AUC at 24 h [31]: 2.56 µM·h
Cmax [32]: 2.23 µM
inhibition [33]: > 50%
AUC at 24 h [34]: 1.55 µM·h
Activity [35]: 61%
Activity (MV4-11 [36]): 1.81%
